The list is not random: actives were taken first. Their share in the collection is about 1.5%.
CSN deneddyl inh = blocks human CSN-mediated cullin deneddylation | Q92905 | Purified CSN, SCF-Nedd8-OG deneddylation, fluorescence polarization | inhibition, % at 12.5 µM | hit rate 0.38% among 360,000;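 active means pattern-corrected inhibition above about 35%, with an unprinted fluorescence ratio check between 0.5 and 1.5, limit read from the data, passing the limit was not always enough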;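 further: 0% = enzyme with substrate and 100% = substrate without enzyme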
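Schedule: reaction 90 min, room temperature / Assay system: HEK293T-derived human Csn5 enzyme / Input: Csn5 at 0.24 nM final / Measure: inhibition of Csn5 cleavage, % / Control set: substrate-only high control, full reaction low control / Technique: fluorescence polarization of the substrate / Buffer or medium: Tris/NaCl/DTT buffer, pH 7.5 / Reagent: SCFSkp2-Nedd8OG substrate at 10 nM final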
Rev-erbA mod = modulators of human Rev-erb alpha DNA binding | activity, % at 10 µM | hit rate 0.79% among 370,000 | AID 1259318 | Rev-erbα–FITC-DNA binding, fluorescence polarization, 90 min | P20393;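 active means activity above about 14%, limit read from the data; passing the limit was not always enough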;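 further: 0% = DMSO wells with 35 nM protein and 100% = DMSO wells with 750 nM protein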
Target sequence (P20393 whole entry, looked up): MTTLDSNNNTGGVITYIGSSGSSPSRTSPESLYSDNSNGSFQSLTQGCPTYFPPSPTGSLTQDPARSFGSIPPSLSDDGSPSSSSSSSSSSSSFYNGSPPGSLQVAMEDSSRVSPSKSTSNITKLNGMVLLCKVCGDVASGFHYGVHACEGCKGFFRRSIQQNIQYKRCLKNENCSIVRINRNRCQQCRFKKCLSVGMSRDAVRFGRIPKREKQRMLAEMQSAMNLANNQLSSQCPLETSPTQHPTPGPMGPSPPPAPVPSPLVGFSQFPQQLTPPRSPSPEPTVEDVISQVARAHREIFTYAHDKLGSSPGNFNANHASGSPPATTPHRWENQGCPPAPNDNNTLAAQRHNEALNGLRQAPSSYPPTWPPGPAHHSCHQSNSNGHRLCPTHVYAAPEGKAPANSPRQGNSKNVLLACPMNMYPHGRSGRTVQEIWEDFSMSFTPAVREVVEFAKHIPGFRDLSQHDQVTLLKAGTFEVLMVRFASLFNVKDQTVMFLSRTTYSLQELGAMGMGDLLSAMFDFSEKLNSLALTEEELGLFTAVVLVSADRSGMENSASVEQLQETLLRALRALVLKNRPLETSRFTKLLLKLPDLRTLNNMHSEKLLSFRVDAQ
aDG glyco act = alpha-DG glycosylation activation; Pro5-aDG cells, alpha-DG glycosylation AlphaScreen (IIH6); 0% Pro5, 100% B10-LARGE cell signal; activation, % at 10 µM; hit rate 0.22% among 360,000;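 active means activation of at least 8% versus controls, or a plate z-score of at least 8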;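 further: Pro5 are CHO cells carrying HIG-tagged alpha-DG that lacks glycosylation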
HNF4A DNA FP = change in binding of human HNF4 alpha to DNA; HNF4a-FITC DNA binding, fluorescence polarization, 1 h; AID 1224865; activity change, % at 10 µM; P41235; hit rate 0.3% among 360,000; in the data active means activity change above about 30%, passing the limit was not always enough
NR1D1 mod conf = confirmation of modulators of human Rev-erb alpha DNA binding; shares compounds with Rev-erbA mod; Rev-erb alpha FITC-DNA binding, fluorescence polarization, 90 min; activation, % at 25 µM; hit rate 61% among 3,000; AID 1259319;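 active means activation at or above a set limit, or at least 3 SD above the negative control mean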;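 further: 0% = 35 nM protein with DMSO and 100% = 750 nM protein high control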
RORg counter = RORgamma DNA-binding activity, dose-response counter-screen; AID 1259320; purified RORgamma protein-FITC-DNA binding, fluorescence polarization; IC50, µM; hit rate 8% among 910; shares compounds with Rev-erbA mod;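 active means Compounds whose fitted half-maximal concentration for disrupting protein-DNA binding is below 10 micromolar; the record names Rev-erb in its text, so the target is in doubt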
An asterisk follows results filed as active.

CCCCn1c(SC(C)C(=O)NCC2CCCO2)nc2cc(C(=O)OC)ccc2c1=O (stereo not drawn) was read as CSN deneddyl inh 0.1, Rev-erbA mod 39.8*, aDG glyco act -0.1, HNF4A DNA FP 3.2, NR1D1 mod conf 31.6* and RORg counter >40.
`CCOC(=O)C1=C(c2ccccc2)NC(=O)NC1c1ccc(N(C)C)cc1` (stereo not drawn) gave CSN deneddyl inh 2.3, aDG glyco act 0.0 and HNF4A DNA FP 1.3.
COc1ccc2c(C)cc(SCC(=O)Nc3cccnc3Cl)nc2c1 was read as CSN deneddyl inh 9.9, Rev-erbA mod 59.2*, aDG glyco act 0.0, HNF4A DNA FP -0.6, NR1D1 mod conf 69.0* and RORg counter inactive.
`Cc1ccccc1C(=O)N=c1ccn(-c2nc3ccccc3nc2NS(=O)(=O)c2ccc(F)cc2)cc1` gave CSN deneddyl inh 5.5, Rev-erbA mod 35.3*, aDG glyco act 0.0, HNF4A DNA FP 13.3, NR1D1 mod conf 91.8* and RORg counter >40.
`COC(=O)[C@H](CC(C)C)N1Cc2nnn(Cc3ccc(C)cc3)c2-c2cc(F)ccc2S1(=O)=O` gave Rev-erbA mod 3.0.
For CCOc1ccc(-n2c(SCC(=O)Nc3ccc4cn[nH]c4c3)nnc2-c2ccncc2)cc1 the results were Rev-erbA mod -2.4.
`N#Cc1c(N)nc(Sc2ccc(Cl)cc2)c(C#N)c1-c1ccccc1Cl` gave CSN deneddyl inh 3.7, Rev-erbA mod 63.5*, aDG glyco act 1.2, HNF4A DNA FP -4.3, NR1D1 mod conf 43.3* and RORg counter inactive.
Screening O=C(CCCn1c(=S)[nH]c2cc3c(cc2c1=O)OCO3)NCc1ccccc1Cl returned CSN deneddyl inh -4.0, Rev-erbA mod 49.5*, aDG glyco act -0.2, HNF4A DNA FP 4.3, NR1D1 mod conf 32.6* and RORg counter >40.
O=C(O)c1cc(-c2ccc(/C=C3/SC(=S)N(Cc4ccccc4)C3=O)o2)ccc1Cl was read as CSN deneddyl inh 40.0, Rev-erbA mod 21.5*, aDG glyco act -0.4, HNF4A DNA FP 96.1 and NR1D1 mod conf 18.0.
For COC(=O)c1cc(Cl)c(NC(=O)c2cc3ccccc3o2)cc1OC the results were CSN deneddyl inh -1.0, Rev-erbA mod 28.2*, aDG glyco act -0.2, HNF4A DNA FP 2.2 and NR1D1 mod conf -0.2.
`CCOc1ccccc1C(=O)Nc1ccc(S(=O)(=O)N2CCN(C)CC2)cc1` gave CSN deneddyl inh 2.6, Rev-erbA mod -0.7, aDG glyco act 0.1 and HNF4A DNA FP -0.3.
For Nc1nc(-c2cccs2)c(-c2cccs2)s1 the results were CSN deneddyl inh 7.3, Rev-erbA mod 281.6*, aDG glyco act -0.1, HNF4A DNA FP 0.8, NR1D1 mod conf 244.4* and RORg counter inactive.
`Cc1cccc2c(C(=O)n3cccn3)cc(-c3ccccc3Cl)nc12` gave CSN deneddyl inh -8.3, Rev-erbA mod 30.7*, aDG glyco act 0.0, HNF4A DNA FP 4.1 and NR1D1 mod conf 7.1.
CCOc1ccc(-n2c(SCC(=O)Nc3ccc(S(=O)(=O)Nc4nccs4)cc3)nnc2-c2ccc(C(C)(C)C)cc2)cc1 was read as Rev-erbA mod 0.5.
`CC1CCN(Cc2cc(=O)oc3ccc(C(C)C)cc23)CC1` gave CSN deneddyl inh 0.5, Rev-erbA mod 21.7*, aDG glyco act 1.0, HNF4A DNA FP 0.2, NR1D1 mod conf 32.6* and RORg counter >40.
For CCCN(CCC)S(=O)(=O)c1ccc(C(=O)Nc2nc(-c3ccccc3)c(C(=O)OCC)s2)cc1 the results were CSN deneddyl inh -3.5, Rev-erbA mod 33.3*, aDG glyco act 0.7, HNF4A DNA FP -0.5 and NR1D1 mod conf 12.3.
`COc1ccc(OC)c(S(=O)(=O)N2CCCCC2C(=O)N2CCN(c3ccccc3F)CC2)c1` (stereo not drawn) gave Rev-erbA mod 3.4.
`CCCN1C(=O)/C(=C/C=C2\N(CC)c3ccccc3C2(C)C)SC1=S` gave CSN deneddyl inh -30.9, Rev-erbA mod 47.1*, aDG glyco act 0.2, HNF4A DNA FP -51.7 and NR1D1 mod conf 43.2*.
`COc1ccc(Cn2cc3c(-c4ccc(F)cc4)nnc-3c3cc(OC)c(OC)cc32)cc1` gave CSN deneddyl inh 22.5, Rev-erbA mod 5.1, aDG glyco act -0.1 and HNF4A DNA FP 11.1.
Screening CCC(C)(C)NC(=O)CN(Cc1ccc2c(c1)OCO2)C(=O)CCC(=O)Nc1ccccn1 returned CSN deneddyl inh -2.0, Rev-erbA mod 27.2*, aDG glyco act 0.0, HNF4A DNA FP 1.6 and NR1D1 mod conf 5.3.
c1cc2c3c(cccc3c1)NC1(CCCCCC1)N2 was read as CSN deneddyl inh 2.3, Rev-erbA mod -5.3, aDG glyco act 0.2 and HNF4A DNA FP 6.8.
Screening CN(Cc1cn(CC2CCCCC2)nn1)S(=O)(=O)c1ccccc1Br returned Rev-erbA mod 8.3.
`CC(=O)N1CCN(c2ccc(C(N)=O)cc2[N+](=O)[O-])CC1` gave CSN deneddyl inh 1.8, Rev-erbA mod -0.7, aDG glyco act -0.1 and HNF4A DNA FP 3.2.
Screening CCCCCCSc1ccc(-c2nc3cnccn3c2NCCCC)cc1 returned CSN deneddyl inh 0.1, Rev-erbA mod 24.6*, aDG glyco act 1.2, HNF4A DNA FP 9.3 and NR1D1 mod conf 14.2.
`CC(=O)Nc1ccc(NC(=O)C(C)Oc2ccc(Cl)cc2Cl)cc1` (stereo not drawn) gave CSN deneddyl inh -1.7, Rev-erbA mod 5.2, aDG glyco act -0.2 and HNF4A DNA FP 4.3.
CN(CCOC(=O)c1cc2ccccc2o1)C1CN(Cc2cn(Cc3cccc(F)c3)nn2)S(=O)(=O)C1 (stereo not drawn) was read as Rev-erbA mod -4.1.
OCCN1C[C@@H](O)[C@@H](O)C(O)C1CO (stereo partly drawn) was read as Rev-erbA mod -0.3.
`Nc1ccc2ccc(O)cc2c1` gave CSN deneddyl inh 7.8, Rev-erbA mod 0.7, aDG glyco act 0.5 and HNF4A DNA FP -1.8.
Cc1cc(C)cc(NC(=O)Cn2nnc(C(=O)NCc3ccc4c(c3)OCO4)c2N)c1 was read as CSN deneddyl inh 18.1, Rev-erbA mod 8.7, aDG glyco act -0.2 and HNF4A DNA FP 8.2.
Cc1cc(NC(=O)CC(C)(C)C)nc2c1c(=O)oc1ccccc12 was read as CSN deneddyl inh 5.4, Rev-erbA mod 38.5*, aDG glyco act 0.1, HNF4A DNA FP 4.2 and NR1D1 mod conf 8.4.
`Cn1c(N)c(C(=O)COC(=O)C2(c3ccccc3F)CCCC2)c(=O)n(C)c1=O` gave CSN deneddyl inh 1.1, Rev-erbA mod 18.6*, aDG glyco act -0.1, HNF4A DNA FP -0.7 and NR1D1 mod conf -4.0.
Screening CN(C)c1ccc(C=C2SC(=S)NC2=O)cc1 returned CSN deneddyl inh 105.4*, Rev-erbA mod 47.7*, aDG glyco act -0.3, HNF4A DNA FP 197.4, NR1D1 mod conf 35.1* and RORg counter >40.
Screening CCOC(=O)[C@@H](CCc1ccccc1)N[C@@H](C)C(=O)N1CCC[C@H]1C(=O)O returned Rev-erbA mod 4.5.

From PubChem
